# Source: ChEMBL document CHEMBL4819122, “Novel 4-(piperazin-1-yl)quinolin-2(1H)-one bearing thiazoles with antiproliferative activity through VEGFR-2-TK inhibition” (Bioorg Med Chem, 2021)
# pIC50: −log10 of the molar value. Calls of active or inactive are those of the source. The rule behind the calls is not given here.
# What was measured:
# T47D = test: Cytotoxicity against human T47D cells assessed as reduction in cell viability after 3 hrs by MTT assay
# HOP-92 = test: Cytotoxicity against human HOP-92 assessed as growth inhibition at 10 uM by NCI protocol relative to control; format: functional; details: read-out: GI
# Method in brief: (§1)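 Run by NCI as a single-dose screen at 10 μM across the sixty-cell-line panel, which covers nine human tumour tissue types. The read-out is percent growth inhibition of treated cells relative to untreated cells.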
# MDA-MB-435 = test: Cytotoxicity against human MDA-MB-435 assessed as growth inhibition at 10 uM by NCI protocol relative to control; format: functional, cell-based; method in brief: as §1
compound,measurement,setting,value
O=c1cc(N2CCNCC2)c2ccccc2n1-c1ccccc1,pIC50,T47D,4.04
same,inhibition of growth at 10 µM,HOP-92,17%
same,growth inhibition (GI),MDA-MB-435,inactive
